# Calls of active or inactive are those of the source. The calls are words filed in the database; no cut-off is given here.
# What was measured:
# [1] = biological target: Hyaluronidase (Bos taurus) (UniProt Q8SQG8+Q5E985); test: Inhibition of bovine testes hyaluronidase using hyaluronic acid as substrate assessed as residual activity at 100 uM by nephelometric method relative to control; format: protein assay
# Summary of the method: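 Hyaluronidase assayed nephelometrically per supplier-recommended protocol. Compounds added from DMSO stock (100 mM), DMSO ≤1% of total volume; activity expressed as percent of activity with DMSO alone.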
# Saccharomyces cerevisiae [2] = test: Inhibition of Saccharomyces cerevisiae alpha-glucosidase using pNPG as substrate assessed as residual activity at 100 uM preincubated for 20 mins followed by substrate addition measured after 45 mins relative to control
# Summary of the method: (§1)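 α-Glucosidase (0.175 U/ml) in water with compound (1 µL DMSO dilution) pre-incubated 20 min at 37 °C. Then added PBS (140 mM, pH 7.2), reduced glutathione (9 mM) and pNPG (0.9 mM). Incubated 45 min at 37 °C, read at 400 nm. % inhibition = (AC−AS)/AC×100 vs DMSO-only control. Triplicates with blanks.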
# [3] = tested on: beta-glucuronidase (Bos taurus); test: Inhibition of bovine liver beta-glucuronidase using phenolphthalein beta-glucuronide as substrate assessed as residual activity measured liberation of phenolphthalein at 100 uM relative to control
# Saccharomyces cerevisiae [4] = test: Uncompetitive inhibition of Saccharomyces cerevisiae alpha-glucosidase using pNPG as substrate at 0.17 to 100 uM by Dixon plot analysis
# [5] = Inhibition of Saccharomyces cerevisiae alpha-glucosidase using pNPG as substrate at 100 uM preincubated for 20 mins followed by substrate addition measured after 45 mins; summary of the method: as §1
# [6] = Uncompetitive inhibition of Saccharomyces cerevisiae alpha-glucosidase using pNPG as substrate by Cornish-Bowden plot analysis
# Saccharomyces cerevisiae [7] = test: Uncompetitive inhibition of Saccharomyces cerevisiae alpha-glucosidase using pNPG as substrate at 0.17 to 100 uM by Lineweaver-Burk plot analysis
# Saccharomyces cerevisiae [8] = test: Uncompetitive inhibition of Saccharomyces cerevisiae alpha-glucosidase using pNPG as substrate assessed as ratio of Kik to Kiv at 8 uM
# Saccharomyces cerevisiae [9] = test: Uncompetitive inhibition of Saccharomyces cerevisiae alpha-glucosidase using maltose as substrate assessed as ratio of Kik to Kiv at 8 uM
# Summary of the method: (§2)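 Maltose as substrate in the α-glucosidase protocol (20 min preincubation with inhibitor at 37 °C, then substrate incubation at 37 °C). Reaction stopped at 95 °C for 3 min, and released glucose measured with an HK/G6P-DH glucose kit. Vmax and Km by Lineweaver-Burk; Kik/Kiv ratio per Yang et al.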
# Saccharomyces cerevisiae [10] = test: Uncompetitive inhibition of Saccharomyces cerevisiae alpha-glucosidase using maltose as substrate assessed as ratio of Kik to Kiv at 1.6 uM; summary of the method: as §2
# Saccharomyces cerevisiae [11] = test: Uncompetitive inhibition of Saccharomyces cerevisiae alpha-glucosidase using maltose as substrate at 0.17 to 100 uM by Dixon plot analysis
# Saccharomyces cerevisiae [12] = test: Uncompetitive inhibition of Saccharomyces cerevisiae alpha-glucosidase using maltose as substrate assessed as ratio of Kik to Kiv at 4 uM; summary of the method: as §2
# Saccharomyces cerevisiae [13] = test: Uncompetitive inhibition of Saccharomyces cerevisiae alpha-glucosidase using maltose as substrate assessed as ratio of Kik to Kiv at 2.4 uM; summary of the method: as §2
# Saccharomyces cerevisiae [14] = test: Uncompetitive inhibition of Saccharomyces cerevisiae alpha-glucosidase using pNPG as substrate assessed as ratio of Kik to Kiv at 1.6 uM
# Saccharomyces cerevisiae [15] = test: Uncompetitive inhibition of Saccharomyces cerevisiae alpha-glucosidase using maltose as substrate at 0.17 to 100 uM by Lineweaver-Burk plot analysis; summary of the method: as §2
# Saccharomyces cerevisiae [16] = test: Uncompetitive inhibition of Saccharomyces cerevisiae alpha-glucosidase using maltose as substrate assessed as ratio of Kik to Kiv at 1.2 uM; summary of the method: as §2
# Saccharomyces cerevisiae [17] = test: Uncompetitive inhibition of Saccharomyces cerevisiae alpha-glucosidase using pNPG as substrate assessed as ratio of Kik to Kiv at 1.2 uM
# Saccharomyces cerevisiae [18] = test: Uncompetitive inhibition of Saccharomyces cerevisiae alpha-glucosidase using pNPG as substrate assessed as ratio of Kik to Kiv at 4 uM
# Saccharomyces cerevisiae [19] = test: Uncompetitive inhibition of Saccharomyces cerevisiae alpha-glucosidase using pNPG as substrate assessed as ratio of Kik to Kiv at 2 uM
# Saccharomyces cerevisiae [20] = test: Uncompetitive inhibition of Saccharomyces cerevisiae alpha-glucosidase using pNPG as substrate assessed as ratio of Kik to Kiv at 2.4 uM
# [21] = Uncompetitive inhibition of Saccharomyces cerevisiae alpha-glucosidase using maltose as substrate by Cornish-Bowden plot analysis
# Saccharomyces cerevisiae [22] = test: Uncompetitive inhibition of Saccharomyces cerevisiae alpha-glucosidase using maltose as substrate assessed as ratio of Kik to Kiv at 2 uM; summary of the method: as §2
SMILES,Activity [1] [%],Activity (Saccharomyces cerevisiae [2]) [%],Activity [3] [%],further results
O=C(O)[C@H]1CN(Cc2ccccn2)CC[C@H]1O,100,95,103,–
O=C(O)C1=CC(O)CN(Cc2ccccc2)C1 (configuration not stated),101,95,97,–
O=C(O)C1=CC(O)CN(Cc2ccncc2)C1 (configuration not stated),104,3,103,Inhibition type (qualitative) (Saccharomyces cerevisiae [4]): Active; IC50 [5]: 2000 nM; Ki [6]: 10200 nM; uncompetitive inhibition (Lineweaver-Burk) (Saccharomyces cerevisiae [7]): Active
O=C(O)C1=CCCN(Cc2ccncc2)C1,99,99,95,–
COC(=O)C1=CC(O)CN(Cc2ccccn2)C1 (configuration not stated),100,97,103,–
O=C(O)[C@H]1CN(Cc2ccncc2)CC[C@H]1O,100,85,108,–
O=C(O)C1=CCCN(Cc2cccnc2)C1,99,102,102,–
COC(=O)C1=CC(O)CN(Cc2ccccc2)C1 (configuration not stated),99,92,93,–
O=C(O)C1=CCCN(Cc2cc(=O)[nH]c(=O)[nH]2)C1,102,97,100,–
CCOC(=O)N1C=C(C(=O)OC)CCC1,100,109,96,–
CCOC(=O)C1CN(Cc2ccccc2)CCC1O (mixture of isomers),103,100,95,–
O=C(O)C1=CCCN(Cc2ccccc2)C1,100,97,89,–

# Continued, in another order:
Activity [1] [%],Activity (Saccharomyces cerevisiae [2]) [%],Activity [3] [%],SMILES,further results
100,93,100,O=C(O)C1=CCCN(Cc2nc3ccccc3[nH]2)C1,–
100,82,102,O=C(O)[C@H]1CN(Cc2ccccc2)CC[C@H]1O,–
100,97,104,O=C(O)[C@H]1CN(Cc2cccnc2)CC[C@H]1O,–
100,95,97,COC(=O)C1=CC(O)CN(Cc2cc(=O)[nH]c(=O)[nH]2)C1 (configuration not stated),–
100,3,102,O=C(O)C1=CC(O)CN(Cc2cc(=O)[nH]c(=O)[nH]2)C1 (configuration not stated),Inhibition type (qualitative) (Saccharomyces cerevisiae [4]): Active; IC50 [5]: 2000 nM; Ki [6]: 12500 nM; uncompetitive inhibition (Lineweaver-Burk) (Saccharomyces cerevisiae [7]): Active
102,2,100,O=C(O)C1=CC(O)CN(Cc2cccnc2)C1 (configuration not stated),Ratio (Saccharomyces cerevisiae [8]): 1.72; Ratio (Saccharomyces cerevisiae [9]): 1.47; Ratio (Saccharomyces cerevisiae [10]): 1.04; inhibition (Saccharomyces cerevisiae [11]): Active; Inhibition type (qualitative) (Saccharomyces cerevisiae [4]): Active; Ratio (Saccharomyces cerevisiae [12]): 1.2; IC50 [5]: 2340 nM; Ratio (Saccharomyces cerevisiae [13]): 1.07; Ratio (Saccharomyces cerevisiae [14]): 1.09; inhibition (Saccharomyces cerevisiae [15]): Active; Ratio (Saccharomyces cerevisiae [16]): 1.05; Ratio (Saccharomyces cerevisiae [17]): 1.03; Ratio (Saccharomyces cerevisiae [18]): 1.49; Ratio (Saccharomyces cerevisiae [19]): 0.998; Ki [6]: 1200 nM; Ratio (Saccharomyces cerevisiae [20]): 1.25; Ki [21]: 800 nM; uncompetitive inhibition (Lineweaver-Burk) (Saccharomyces cerevisiae [7]): Active; Ratio (Saccharomyces cerevisiae [22]): 1.09
101,95,96,O=C(O)C1=CCCN(Cc2ccccn2)C1,–
101,2,103,O=C(O)C1=CC(O)CN(Cc2ccccn2)C1 (configuration not stated),Inhibition type (qualitative) (Saccharomyces cerevisiae [4]): Active; IC50 [5]: 2000 nM; Ki [6]: 5300 nM; uncompetitive inhibition (Lineweaver-Burk) (Saccharomyces cerevisiae [7]): Active
99,94,105,COC(=O)C1=CC(O)CN(Cc2ccncc2)C1 (configuration not stated),–
99,105,102,COC(=O)C1=CC(O)CN(Cc2cccnc2)C1 (configuration not stated),–

# — ChEMBL document CHEMBL2417376, “N-Heteroarylmethyl-5-hydroxy-1,2,5,6-tetrahydropyridine-3-carboxylic acid a novel scaffold for the design of uncompetitive α-glucosidase inhibitors” (Bioorg Med Chem, 2013)
